Data on 67 molecules can be found in ChEMBL document CHEMBL1800068 (J Med Chem, 2011).

In assay [1] the target is T1, Retinol-binding protein 4 (Homo sapiens, UniProt P02753). The experiment in a line: Binding affinity to His-tagged recombinant human sRBP expressed in Escherichia coli BL21(DE3) assessed as disruption of sRBP-TTR protein interaction after 1 hr by SDS-PAGE and silver staining method. The procedure, abridged:
(§1)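 Compound was 100 μM, or 1, 10, 20, 50 and 100 μM for dose–response. Control was 10 μM ROH with no compound. Released free sRBP in the flow-through was analysed by SDS-PAGE; each run done at least three times.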

Assay [2] addresses T1, Retinol-binding protein 4. The experiment in a line: Binding affinity to His-tagged recombinant human sRBP expressed in Escherichia coli BL21(DE3) assessed as disruption of sRBP-TTR protein interaction at 1 to 100 uM after 1 hr by SDS-PAGE and silver staining method. The method, boiled down:
as §1

In assay [3] the target is T1, Retinol-binding protein 4. The experiment in a line: Antagonist activity at His-tagged recombinant human sRBP […] assessed as disruption of ROH-sRBP-TTR protein interaction after 2 hr by TR-FRET assay. The format is functional. The procedure, abridged: (§2)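 Apo His-sRBP (P. pastoris-expressed), 5 nM, with 100 nM biotinylated native TTR, 100 nM streptavidin-APC and 1 nM europium anti-His antibody. Inhibitor held at 10 μM while ROH was titrated, in 20 mM Tris-HCl pH 7.4, 150 mM NaCl, 1 mM EDTA, 0.01% BSA, 0.02% Tween 20.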
On the technique in general: TR-FRET usually uses a lanthanide donor and a delayed reading to cut background.

In assay [4] the target is T1, Retinol-binding protein 4. Nature of the assay: Binding affinity to immobilized His-tagged recombinant human sRBP assessed as inhibition of sRBP and detergent treated HEK293 membrane interaction at 10 uM after 1 hr by surface plasmon resonance assay. On the technique in general: SPR reads the build-up and loss of mass on a sensor chip optically.
Assay [5] concerns the target T1, Retinol-binding protein 4. Nature of the assay: Binding affinity to His-tagged recombinant human sRBP expressed in Pichia pastoris assessed as apparent dissociation constant after 5 mins by fluorescence spectrophotometric analysis. The settings on record: read-out: Kd(app).
The target of assay [6] is T1, Retinol-binding protein 4. The experiment in a line: Antagonist activity at His-tagged recombinant human sRBP […] assessed as disruption of ROH-sRBP-TTR protein interaction after 2 hr by TR-FRET assay relative to control. The format is functional. The method, boiled down: as §2

Calls of active or inactive are those of the source. The calls are words filed in the database; no cut-off is given here.

In the case of `CC1=C(/C=C/C(C)=C/C=C/C(C)=C/C(=O)N2CCCOCC2)C(C)(C)CCC1`, the outcome in assay [1] was Active.

As to `COCCC(=O)Nc1ccc(O)cc1`, in assay [2], the result was inactive.

`CC(C)=CCC/C(C)=C/C(=O)Nc1ccc(O)cc1`: the result in assay [2] was inactive.

On to `CC1=C(/C=C/C(C)=C/C=C/C(C)=C/C(=O)NCCCOc2ccccc2)C(C)(C)CCC1`, for which the result in assay [1] was Active.

Regarding `O=C(CCCCCc1ccccc1)Nc1ccc(O)cc1`, in assay [2], the outcome was inactive.

As for `COc1ccccc1CNC(=O)/C=C(C)/C=C/C=C(C)/C=C/C1=C(C)CCCC1(C)C`, the result in assay [1] was Active.

What is called EC50 is the concentration needed to bring the measured effect to its halfway point. As to `CC1=C(/C=C/C(C)=C/C=C/C(C)=C/C(=O)NCCO)C(C)(C)CCC1`, the EC50 in assay [3] is 145 nM. For the same molecule, the outcome in assay [1] and in assay [4] was Active. The Kd in assay [5] came out at 214 nM. In assay [6], the Ratio EC50 worked out at 2.

With `CC1=C(/C=C/C(C)=C/C=C/C(C)=C/C(=O)NC2CCCCC2)C(C)(C)CCC1`, the outcome in assay [1] was Active.

Take `COc1ccc(CC(=O)Nc2ccc(O)cc2)cc1`: in assay [2], the result was inactive.

With `CC(CCCC(C)CC(=O)Nc1ccc(O)cc1)CCC1C(C)CCCC1(C)C` (centres undefined), in assay [1], the outcome was Active.

As to `COc1ccc(CNC(=O)/C=C(C)/C=C/C=C(C)/C=C/C2=C(C)CCCC2(C)C)cc1`, in assay [1], the outcome was Active.

With `C=CC(=O)Nc1ccc(O)cc1`, the outcome in assay [2] was inactive.

Take `CC1=C(/C=C/C(C)=C/C=C/C(C)=C/C(=O)NCCC(C)(C)C)C(C)(C)CCC1`: in assay [1], the outcome was Active.

As to `CC1=C(/C=C/C(C)=C/C=C/C(C)=C/C(=O)Nc2ccc(OCC(=O)N(C)C)cc2)C(C)(C)CCC1`, in assay [1], the outcome was Active.

As for `CC1=C(/C=C/C(C)=C/C=C/C(C)=C/C(=O)NCc2ccc(F)cc2)C(C)(C)CCC1`, the result in assay [1] was Active.

For the molecule `COc1ccc(CCC(=O)Nc2ccc(O)cc2)cc1`, in assay [2], the result was inactive.

`CC(C)=CC(=O)Nc1ccc(O)cc1`: the result in assay [2] was inactive.

`CC1=C(/C=C/C(C)=C/C=C/C(C)=C/C(=O)N2CCCCCC2)C(C)(C)CCC1`: the result in assay [1] was Active.

For `CC1=C(/C=C/C(C)=C/C=C/C(C)=C/C(=O)NCc2cccnc2)C(C)(C)CCC1`, the result in assay [1] was Active.

Take `COc1ccc(NC(=O)/C=C(C)/C=C/C=C(C)/C=C/C2=C(C)CCCC2(C)C)cc1`: the result in assay [1] was Active.

For `CC(C)CCC(=O)Nc1ccc(O)cc1`, in assay [2], the result was inactive.

Take `O=C(CCCCc1ccccc1)Nc1ccc(O)cc1`: in assay [2], the result was inactive.

Consider `COCCOCC(=O)Nc1ccc(O)cc1`, for which, in assay [2], the result was inactive.

On to `CC1=C(/C=C/C(C)=C/C=C/C(C)=C/C(=O)N2CCN(c3ccc(C)cc3)CC2)C(C)(C)CCC1`, for which the outcome in assay [1] was Active.

`CC(C)c1ccc(CCC(=O)Nc2ccc(O)cc2)cc1`: the result in assay [2] was inactive.

Take `CC1=C(/C=C/C(C)=C/C=C/C(C)=C/C(=O)Nc2ccc(OCC(=O)N3CCCCC3)cc2)C(C)(C)CCC1`: the outcome in assay [1] was Active.

Take `CC1=C(/C=C/C(C)=C/C=C/C(C)=C/C(=O)NCC(O)CO)C(C)(C)CCC1` (centres undefined): the EC50 in assay [3] was determined as 171 nM. Also, the outcome in assay [1] and in assay [4] was Active. Also, in assay [5], the Kd came out at 178 nM. The Ratio EC50 in assay [6] is 2.

On to `CC1=C(/C=C/C(C)=C/C=C/C(C)=C/C(=O)NCc2ccc(Cl)cc2)C(C)(C)CCC1`, for which, in assay [1], the outcome was Active.

Turning to `CC1=C(/C=C/C(C)=C/C=C/C(C)=C/C(=O)N2CCC(F)CC2)C(C)(C)CCC1`, in assay [1], the result was Active.

For the molecule `CCCCC(=O)Nc1ccc(O)cc1`, the outcome in assay [2] was inactive.

For `COc1ccc(CCCC(=O)Nc2ccc(O)cc2)cc1`, the result in assay [2] was inactive.

As for `CC1=C(/C=C/C(C)=C/C=C/C(C)=C/C(=O)NC2CC2)C(C)(C)CCC1`, the outcome in assay [1] was Active.

As for `CC1=C(/C=C/C(C)=C/C=C/C(C)=C/C(=O)Nc2ccccc2)C(C)(C)CCC1`, the outcome in assay [1] was Active.

Take `CCOc1ccc(NC(=O)/C=C(C)/C=C/C=C(C)/C=C/C2=C(C)CCCC2(C)C)cc1`: the result in assay [1] was Active.

For `CC1=C(/C=C/C(C)=C/C=C/C(C)=C/C(=O)Nc2ccc(OCC(=O)NCCO)cc2)C(C)(C)CCC1`, the result in assay [1] was Active.

Consider `COc1cccc(NC(=O)/C=C(C)/C=C/C=C(C)/C=C/C2=C(C)CCCC2(C)C)c1`, for which, in assay [1], the result was Active.

Turning to `CC1=C(/C=C/C(C)=C/C=C/C(C)=C/C(=O)N2CCC(Cc3ccccc3)CC2)C(C)(C)CCC1`, the outcome in assay [1] was Active.

As for `COc1cc(NC(=O)/C=C(C)/C=C/C=C(C)/C=C/C2=C(C)CCCC2(C)C)cc(OC)c1OC`, in assay [1], the result was Active.

Take `O=C(CCCc1ccccc1)Nc1ccc(O)cc1`: the result in assay [2] was inactive.

Take `CC1=C(/C=C/C(C)=C/C=C/C(C)=C/C(=O)N2CCS(=O)(=O)CC2)C(C)(C)CCC1`: in assay [1], the outcome was Active.

As for `CC1=C(/C=C/C(C)=C/C=C/C(C)=C/C(=O)N2CCOCC2)C(C)(C)CCC1`, the EC50 in assay [3] turned out to be 154 nM. Moreover, the outcome in assay [1] and in assay [4] was Active. Moreover, the Kd in assay [5] stood at 227 nM. In assay [6], the Ratio EC50 came out at 2.

For the molecule `CC1=C(/C=C/C(C)=C/C=C/C(C)=C/C(=O)NCc2ccccn2)C(C)(C)CCC1`, the result in assay [1] was Active.

As to `CC1=C(/C=C/C(C)=C/C=C/C(C)=C\C(=O)Nc2ccc(O)cc2)C(C)(C)CCC1`, the outcome in assay [1] and in assay [4] was Active.

For the molecule `CC(C)(C)C(=O)Nc1ccc(O)cc1`, the result in assay [2] was inactive.

`CC1=C(/C=C/C(C)=C/C=C/C(C)=C/C(=O)NCc2ccc(Oc3ccccc3)cc2)C(C)(C)CCC1`: the result in assay [1] was Active.

Consider `CC1=C(/C=C/C(C)=C/C=C/C(C)=C/C(=O)Nc2ccc(N(C)C)cc2)C(C)(C)CCC1`, for which the EC50 in assay [3] turned out to be 954 nM. Further, the Activity entry in assay [1] is “Dose-dependent effect”. Further, the outcome in assay [4] was Active. In addition, in assay [5], the Kd amounted to 98 nM. In addition, the Ratio EC50 in assay [6] turned out to be 15.

For the molecule `CC1=C(/C=C/C(C)=C/C=C/C(C)=C/C(=O)N2CCC3CCCCC3C2)C(C)(C)CCC1` (centres undefined), in assay [1], the result was Active.

As to `O=C(Cc1ccccc1)Nc1ccc(O)cc1`, the outcome in assay [2] was inactive.

Take `CC1=C(/C=C/C(C)=C/C=C/C(C)=C/C(=O)N2CCC(O)CC2)C(C)(C)CCC1`: the outcome in assay [1] was Active.

As for `CC1=C(/C=C/C(C)=C/C=C/C(C)=C/C(=O)NCc2ccccc2)C(C)(C)CCC1`, the outcome in assay [1] was Active.

With `CC(C)(C)CC(=O)Nc1ccc(O)cc1`, the result in assay [2] was inactive.

Consider `CC1=C(/C=C/C(C)=C/C=C/C(C)=C/C(=O)N2CCCC3CCCCC32)C(C)(C)CCC1` (centres undefined), for which, in assay [1], the outcome was Active.

For the molecule `CC1=C(/C=C/C(C)=C/C=C/C(C)=C/C(=O)N2CCCCC2)C(C)(C)CCC1`, the result in assay [1] was Active.

For `O=C(CCc1ccccc1)Nc1ccc(O)cc1`, the result in assay [2] was inactive.

For `CC1=C(/C=C/C(C)=C/C=C/C(C)=C/C(=O)NCc2ccc3c(c2)OCO3)C(C)(C)CCC1`, the outcome in assay [1] was Active.

Take `CCOC(=O)CNC(=O)/C=C(C)/C=C/C=C(C)/C=C/C1=C(C)CCCC1(C)C`: in assay [1], the result was Active.

On to `CC1=C(/C=C/C(C)=C/C=C/C(C)=C/C(=O)N2CCC(O)(c3ccccc3)CC2)C(C)(C)CCC1`, for which the result in assay [1] was Active.

For the molecule `CC1=C(/C=C/C(C)=C/C=C/C(C)=C/C(=O)N2CCC(F)(F)CC2)C(C)(C)CCC1`, the result in assay [1] was Active.

Turning to `COCCOc1ccc(NC(=O)/C=C(C)/C=C/C=C(C)/C=C/C2=C(C)CCCC2(C)C)cc1`, in assay [1], the outcome was Active.

With `CC1=C(/C=C/C(C)=C/C=C/C(C)=C/C(=O)Nc2ccc3c(c2)OCO3)C(C)(C)CCC1`, the result in assay [1] was Active.

Take `CC(C)CC(=O)Nc1ccc(O)cc1`: the result in assay [2] was inactive.

Consider `CC1=C(/C=C/C(C)=C/C=C/C(C)=C/C(=O)Nc2ccc(OCC(=O)O)cc2)C(C)(C)CCC1`, for which the outcome in assay [1] was Active.

On to `CC(C)c1ccc(CCCC(=O)Nc2ccc(O)cc2)cc1`, for which the outcome in assay [2] was inactive.

`COc1cccc(CNC(=O)/C=C(C)/C=C/C=C(C)/C=C/C2=C(C)CCCC2(C)C)c1`: the outcome in assay [1] was Active.

For `CC1=C(/C=C/C(C)=C/C=C/C(C)=C/C(=O)NCC2CC2)C(C)(C)CCC1`, in assay [1], the result was Active.

With `CC1=C(/C=C/C(C)=C/C=C/C(C)=C/C(=O)N2CCC(CCO)CC2)C(C)(C)CCC1`, the result in assay [1] was Active.

Turning to `CC(C)CCCC(=O)Nc1ccc(O)cc1`, the result in assay [2] was inactive.
